Calls of active or inactive are those of the source.
Legend:
[1] = Growth inhibition of human NCI60 cells at 10 uM incubated for 48 hrs by sulforhodamine B assay relative to control; format: functional; details: NCI60, 48 h, read-out: GI
In short: (§1)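 NCI Developmental Therapeutics Program panel of sixty human tumour cell lines. Compounds were screened first at a single 10 μM dose (percent growth inhibition), and dose-response curves were run for active ligands. GI50 is the concentration giving 50% growth inhibition, reported as the mean across the 60 lines.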

Paracentrotus lividus [2] = test: Induction of microtubule destabilization in sea urchin embryo assessed as cleavage arrest exposed for 8 to 20 mins after fertilization and 45 to 55 mins before first mitotic cycle completion measured 2.5 to 5.5 hrs after fertilization
In short: (§2)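 Gametes were obtained by intracoelomic injection of 0.5 M KCl, and eggs were fertilised in filtered seawater. Embryos were cultured at room temperature with paddle agitation (60 rpm), as a monolayer at up to 2000 embryos/mL. Eggs were exposed 8–20 min post-fertilisation to 2-fold decreasing concentrations (10 mM DMSO stock diluted 10-fold in EtOH). Cleavage was scored microscopically at 2.5–5.5 h. The read-out was the threshold concentration, in duplicate.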

Paracentrotus lividus [3] = test: Induction of microtubule destabilization in sea urchin embryo assessed as cleavage alteration exposed 8 to 20 mins after fertilization and 45 to 55 mins before first mitotic cycle completion measured 2.5 to 5.5 hrs after fertilization; in short: as §2
Paracentrotus lividus [4] = test: Induction of microtubule destabilization in sea urchin embryo assessed as formation of tuberculate eggs for 8 to 20 mins after fertilization and 45 to 55 mins before first mitotic cycle completion measured 2.5 to 5.5 hrs after fertilization
In short: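 Sea urchin gametes were obtained by intracoelomic 0.5 M KCl injection, and embryos were cultured in filtered seawater at room temperature at up to 2000 embryos/mL. Fertilised eggs were exposed to 2-fold decreasing concentrations from 10 mM DMSO stocks diluted 10-fold in 96% EtOH. Final DMSO was kept ≤0.05% and EtOH ≤1%. Microscopic scoring gave the EC, the threshold causing 100% cleavage alteration, in duplicate.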

Paracentrotus lividus [5] = test: Induction of microtubule destabilization activity in sea urchin free-swimming blastulae assessed as embryo spinning measured after 0.25 to 20 hrs; details: Blastula
In short: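 Free-swimming blastulae just after hatching (8–10 h post-fertilisation) were cultured in filtered seawater at room temperature. They were treated with 2-fold decreasing concentrations (DMSO stock diluted 10-fold in EtOH; final DMSO ≤0.05%, EtOH ≤1%). Spinning and lack of forward movement were observed by light microscopy after 15 min to 20 h. The value is the effective threshold concentration, from duplicate measurements.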

[6] = Growth inhibition of human NCI60 cells incubated for 48 hrs by sulforhodamine B assay; format: functional; details: NCI60, 48 h; in short: as §1
Paracentrotus lividus [7] = test: Induction of microtubule destabilization in sea urchin embryo assessed as developmental retardation at later stages of development
Paracentrotus lividus [8] = test: Induction of microtubule destabilization in sea urchin embryo assessed as alteration at later stages of development

| SMILES | inhibition of growth at 10 µM [1] [%] | EC (Paracentrotus lividus [2]) [µM] | EC (Paracentrotus lividus [3]) [µM] | Activity (Paracentrotus lividus [4]) | EC (Paracentrotus lividus [5]) [µM] | GI50 [6] [nM] | Activity (Paracentrotus lividus [7]) | Activity (Paracentrotus lividus [8]) |
| --- | --- | --- | --- | --- | --- | --- | --- | --- |
| Cc1ccc(C(=O)c2sc3nc4c(cc3c2N)CCCC4)c(C)c1 | 78.9 | 0.2 | 0.05 | Active | > 5 | 280 |  |  |
| COc1ccc(C(=O)c2sc3nc(N)c(C#N)cc3c2N)cc1OC | 4.6 | > 4 | 4 |  | > 4 |  |  |  |
| CN1CCc2nc3sc(C(=O)c4ccccc4)c(N)c3cc2C1 | 13.3 | > 4 | 4 |  | > 4 |  | Active | Active |
| Cc1ccc(C(=O)c2sc3nc(C)ccc3c2N)cc1 |  | 4 | 1 | Active | > 10 |  |  |  |
| Cc1cc(C)c2c(N)c(C(=O)c3ccc(Br)cc3)sc2n1 |  | > 4 | > 4 |  | > 4 |  |  |  |
| Nc1c(C(=O)c2ccc(F)cc2)sc2nc3c(cc12)CCCC3 | 26.7 | > 4 | 0.2 |  | > 4 |  |  |  |
| COc1ccc(C(=O)c2sc3nc4c(cc3c2N)CCCC4)cc1 |  | > 4 | 0.5 |  | > 5 |  |  |  |
| Nc1c(C(=O)c2ccccc2)sc2nc3c(cc12)N1CCC3CC1 | 7.3 | > 4 | > 4 |  | > 4 |  |  |  |
| Cc1ccc(C(=O)c2sc3nc4c(cc3c2N)CCCC4)cc1 | 16.4 | 2 | 0.02 | Active | > 4 |  |  |  |
| Nc1c(C(=O)c2ccc(Cl)cc2)sc2nc3c(cc12)CCCC3 | 7.8 | > 4 | 0.5 |  | > 4 |  |  |  |
| Cc1ccc(C(=O)c2sc3nc4c(cc3c2N)CCC4)cc1 |  | > 4 | 0.2 |  | > 4 |  |  |  |
| COc1ccccc1-c1ccc2c(N)c(C(=O)c3ccc4c(c3)OCO4)sc2n1 | 37.4 | > 4 | > 4 |  | > 4 | 5130 | Active | Active |
| Cc1cccc(NC(=O)c2sc3nc4c(cc3c2N)CCC4)c1C |  | 0.5 | 0.05 |  | 5 |  |  |  |
| COc1ccc(C(=O)c2sc3nc4c(c(-c5ccccc5)c3c2N)CCCC4)cc1OC |  | > 4 | > 4 |  | > 4 |  | Active | Active |
| COc1ccc(C(=O)c2sc3nc(-c4ccccc4OC)ccc3c2N)cc1OC | 43.5 |  |  |  |  | 7940 |  |  |
| Cc1cccc(NC(=O)c2sc3nc4c(cc3c2N)CCCC4)c1C |  | 0.1 | 0.01 |  | 0.5 |  |  |  |
| Nc1c(C(=O)c2ccc3c(c2)OCO3)sc2nc(-c3ccncc3)ccc12 |  | > 4 | > 4 |  | > 4 |  | Active | Active |
| COc1ccc(C(=O)c2sc3nc(C)cc(C)c3c2N)cc1OC | 14.2 | > 4 | > 4 |  | > 4 |  |  |  |
| COc1ccc(C(=O)c2sc3nc4c(cc3c2N)N2CCC4CC2)cc1 | 11.5 | > 4 | > 4 |  | > 4 |  | Active | Active |

| SMILES | inhibition of growth at 10 µM [1] [%] | EC (Paracentrotus lividus [2]) [µM] | EC (Paracentrotus lividus [3]) [µM] | Activity (Paracentrotus lividus [4]) | EC (Paracentrotus lividus [5]) [µM] | GI50 [6] [nM] | Activity (Paracentrotus lividus [7]) | Activity (Paracentrotus lividus [8]) |
| --- | --- | --- | --- | --- | --- | --- | --- | --- |
| COc1ccc(C(=O)c2sc3nc(-c4ccncc4)ccc3c2N)cc1OC | 17.1 | > 4 | 4 |  | > 4 |  |  |  |
| COc1ccc(C(=O)c2cc(OC)c(OC)c(OC)c2)cc1O [PHENSTATIN] |  | 0.05 | 0.01 |  | 0.5 | 60 |  |  |
| COc1ccc(C(=O)c2sc3nc4c(cc3c2N)N2CCC4CC2)cc1OC | 11.7 | > 4 | > 4 |  | > 4 |  | Active | Active |
| Nc1c(C(=O)c2ccc(Br)cc2)sc2ncccc12 |  | > 4 | 1 |  | > 4 |  |  |  |
| Nc1c(C(=O)c2ccc3c(c2)OCO3)sc2nc3c(cc12)CCCC3 |  | 0.5 | 0.025 | Active | > 5 |  |  |  |
| Nc1c(C(=O)c2ccc(Br)cc2)sc2nc3c(cc12)CCCC3 | 8.1 | > 4 | 0.5 |  | > 4 |  |  |  |
| COc1ccc(C(=O)c2sc3nc4c(c(-c5ccncc5)c3c2N)CCCC4)cc1OC |  | > 4 | > 4 |  | > 4 |  | Active | Active |
| Nc1c(C(=O)Nc2cccc(C(F)(F)F)c2)sc2nc3c(cc12)CCCCC3 |  | > 4 | > 4 |  | > 4 |  |  |  |
| COC(=O)Nc1nc2cc(C(=O)c3cccs3)ccc2[nH]1 [NOCODAZOLE] |  | 0.001 | 0.005 |  | 0.1 | 38.9 |  |  |
| N#Cc1cc2c(N)c(C(=O)c3ccc(F)cc3)sc2nc1N |  | > 4 | 4 |  | > 4 |  |  |  |
| Nc1c(C(=O)c2ccc3c(c2)OCO3)sc2nc3c(c(C(F)(F)F)c12)CCCC3 |  | > 4 | > 4 |  | > 4 |  | Active | Active |
| N#Cc1cc2c(N)c(C(=O)c3ccc(Cl)cc3)sc2nc1N | 0.5 | > 4 | > 4 |  | > 4 |  | Active | Active |
| Nc1c(C(=O)Nc2ccccc2)sc2nc3c(cc12)CCCC3 |  | 0.05 | 0.01 |  | 0.2 |  |  |  |
| Cc1cc(C)c2c(N)c(C(=O)c3ccc4c(c3)OCCO4)sc2n1 | 2 | > 4 | 1 |  | > 4 |  |  |  |
| Nc1c(C(=O)c2ccc(Br)cc2)sc2nc3c(cc12)CCC3 | 19.3 | > 4 | 1 |  | > 4 |  |  |  |
| Cc1ccc2c(N)c(C(=O)c3ccc(Cl)cc3)sc2n1 | 18.4 | > 4 | 0.5 |  | > 4 |  |  |  |
| Nc1c(C(=O)Nc2ccccc2)sc2nc3c(cc12)CCCCC3 |  | 0.04 | 0.01 |  | 0.2 |  |  |  |
| Nc1c(C(=O)c2ccccc2)sc2nc3c(cc12)CCCC3 |  | 0.2 | 0.02 |  | 0.5 |  |  |  |

Source: ChEMBL document CHEMBL3872268, “3-Amino-thieno[2,3-b]pyridines as microtubule-destabilising agents: Molecular modelling and biological evaluation in the sea urchin embryo and human cancer cells” (Bioorg Med Chem, 2017)
